Laboratory results taken from ChEMBL document CHEMBL5512639, “Insights from structure-activity relationships and the binding mode of peptidic α-ketoamide inhibitors of the malaria drug target subtilisin-like SUB1” (Eur J Med Chem, 2024).
Activity calls are given as the source filed them. The rule behind the calls is not given here. Numbered stars: 1 amine (or outer) side, 2 acyl side, 3 side chain; on linkers, the order of the positions; unused ones are H or OH. Square brackets hold non-standard residues; d marks the D form. Peptide text beside a SMILES is read from it. * marks the point of attachment. Ala(1H-tetrazol-5-yl) = N[C@@H](Cc1nnn[nH]1)C(=O)O; Abu(4,4,4-F3) = N[C@@H](CC(F)(F)F)C(=O)O; Gly(cPent) = N[C@H](C(=O)O)C1CCCC1; X1 = C[C@H](N[*:1])C(=O)C(=O)[*:2]; Nva(3-Et) = CCC(CC)[C@H](N)C(=O)O; Pyrazinecarbonyl = O=C(c1cnccn1)*; tBuAla = CC(C)(C)C[C@H](N)C(=O)O; NMeL = CN[C@@H](CC(C)C)C(=O)O; αMeL = CC(C)C[C@](C)(N)C(=O)O; Phg = N[C@H](C(=O)O)c1ccccc1; Tle = CC(C)(C)[C@H](N)C(=O)O; hSer = N[C@@H](CCO)C(=O)O; Dab = NCC[C@H](N)C(=O)O; Abu = CC[C@H](N)C(=O)O; Dap = NC[C@H](N)C(=O)O; Aib = CC(C)(N)C(=O)O; Dha = C=C(N)C(=O)O; Sar = CNCC(=O)O; OAll = C=CCO*

What was measured:
[1] = Inhibition of full length recombinant Plasmodium vivax SUB1 expressed in Drosophila S2 cells using Dabsyl-KLVGADDV-SLA-EDANS as substrate measured every 2 mins for 1 hr by FRET assay
Plasmodium falciparum = assay: Antiparasitic activity against Plasmodium falciparum infected in human Erythrocyte assessed as inhibition of merozoite egress from human Erythrocyte at 100 uM measured for 8 hrs by flow cytometry analysis relative to control; type: functional
How it was run: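 P. falciparum cultured in human RBCs, RPMI 1640 with 25 mM HEPES, 2.5% Albumax II, 100 μM hypoxanthine, 37 °C, 5% O2/5% CO2. Sorbitol-synchronized, plasmion-enriched late schizonts at 2% hematocrit, 1% parasitemia exposed to compound for 8 h. Fixed in glutaraldehyde, permeabilized, RNase-treated, stained with YOYO-1. Ring parasitemia by flow cytometry (100,000 events) vs DMSO. Triplicate; IC50 from 16 concentrations, 180 to 0.8 μM.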

[2] = target: T1, Subtilisin-like protease 1 (Plasmodium falciparum, UniProt O61142); assay: Inhibition of full length recombinant Plasmodium falciparum SUB1 using Dabsyl-KLVSADNIDIS-EDANS as substrate measured every 2 mins for 1 hr by FRET assay
T1 sequence (O61142 whole entry): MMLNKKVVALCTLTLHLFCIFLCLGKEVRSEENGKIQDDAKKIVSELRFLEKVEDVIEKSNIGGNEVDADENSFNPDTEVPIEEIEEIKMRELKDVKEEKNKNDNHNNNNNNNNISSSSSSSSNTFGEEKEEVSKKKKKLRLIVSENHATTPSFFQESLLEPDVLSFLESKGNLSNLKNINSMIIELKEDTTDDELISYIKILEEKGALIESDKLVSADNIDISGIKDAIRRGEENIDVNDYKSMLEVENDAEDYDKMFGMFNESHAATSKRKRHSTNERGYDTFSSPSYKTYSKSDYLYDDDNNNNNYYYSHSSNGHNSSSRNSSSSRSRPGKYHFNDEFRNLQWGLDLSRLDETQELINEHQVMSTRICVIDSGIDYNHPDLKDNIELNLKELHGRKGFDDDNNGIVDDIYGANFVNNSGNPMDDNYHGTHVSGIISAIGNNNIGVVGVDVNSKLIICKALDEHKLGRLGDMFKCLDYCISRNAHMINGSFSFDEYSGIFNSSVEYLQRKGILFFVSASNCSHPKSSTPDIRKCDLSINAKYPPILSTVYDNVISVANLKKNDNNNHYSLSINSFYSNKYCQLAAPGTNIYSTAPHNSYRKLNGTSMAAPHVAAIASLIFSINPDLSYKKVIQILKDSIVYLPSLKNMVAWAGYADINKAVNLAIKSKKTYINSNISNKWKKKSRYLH

SMILES | IC50 [1] [µM] | inhibition at 100 µM (Plasmodium falciparum) [%] | inhibition (Plasmodium falciparum) | IC50 [2] [µM]
C=CCOC(=O)CC[C@H](NC(=O)[C@H](CC(N)=O)NC(=O)C(=O)[C@H](C)NC(=O)[C@H](C)NC(=O)[C@@H](NC(=O)[C@@H](NC(C)=O)[C@@H](C)CC)[C@@H](C)O)C(N)=O (Ac-ITA[X1]NE(OAll)-NH2) | 5.23 | 31 | – | –
C=CCOC(=O)CC[C@H](NC(=O)[C@H](CC(=O)O)NC(=O)C(=O)[C@H](C)NC(=O)[C@H](C)NC(=O)[C@H](CCCCN)NC(=O)[C@@H](NC(C)=O)[C@@H](C)CC)C(N)=O (Ac-IKA[X1]DE(OAll)-NH2) | 0.14 | 9 | – | –
C=CCOC(=O)CC[C@H](NC(=O)[C@H](CC(=O)O)NC(=O)C(=O)[C@H](CNC(C)=O)NC(=O)[C@H](C)NC(=O)[C@@H](NC(=O)[C@@H](NC(C)=O)[C@@H](C)CC)[C@@H](C)O)C(N)=O | 23.1 | – | – | –
CC[C@H](C)[C@H](NC(C)=O)C(=O)N[C@H](C(=O)N[C@@H](C)C(=O)N[C@@H](C)C(=O)C(=O)N[C@@H](Cc1nnn[nH]1)C(N)=O)[C@@H](C)O (Ac-ITA[X1][Ala(1H-tetrazol-5-yl)]-NH2) | 1.77 | – | inactive | –
C=CCOC(=O)CC[C@H](NC(=O)[C@H](CC(=O)O)NC(=O)C(=O)[C@H](C)NC(=O)[C@H](C)NC(=O)[C@@H](NC(=O)[C@@H](NC(C)=O)c1ccccc1)[C@@H](C)O)C(N)=O (Ac-[Phg]TA[X1]DE(OAll)-NH2) | 0.22 | 9 | – | –
C=CCOC(=O)CC[C@H](NC(=O)[C@H](CC(=O)O)NC(=O)C(=O)[C@H](C)NC(=O)[C@H](C)NC(=O)[C@@H](NC(=O)[C@@H](NC(C)=O)C(C)(C)C)[C@@H](C)O)C(N)=O (Ac-[Tle]TA[X1]DE(OAll)-NH2) | 0.21 | 4 | – | –
C=CCOC(=O)CC[C@H](NC(=O)[C@H](CC(=O)O)NC(=O)C(=O)[C@H](C)NC(=O)C(=C)NC(=O)[C@@H](NC(=O)[C@@H](NC(C)=O)[C@@H](C)CC)[C@@H](C)O)C(N)=O (Ac-IT[Dha][X1]DE(OAll)-NH2) | 0.33 | – | inactive | –
C=CCOC(=O)CC[C@H](NC(=O)[C@H](CC(=O)O)NC(=O)C(=O)[C@H](C)NC(=O)[C@H](CC)NC(=O)[C@@H](NC(=O)[C@@H](NC(C)=O)[C@@H](C)CC)[C@@H](C)O)C(N)=O (Ac-IT[Abu][X1]DE(OAll)-NH2) | 0.35 | – | – | –
C=CCOC(=O)CC[C@H](NC(=O)[C@H](CC(=O)O)NC(=O)C(=O)[C@H](C)NC(=O)[C@H](C)NC(=O)[C@H](Cc1c[nH]c2ccccc12)NC(=O)[C@@H](NC(C)=O)[C@@H](C)CC)C(N)=O (Ac-IWA[X1]DE(OAll)-NH2) | 0.24 | 5 | – | –
C=CCOC(=O)CC[C@H](NC(=O)[C@H](CC(=O)O)NC(=O)C(=O)[C@H](C)NC(=O)[C@H](C)NC(=O)[C@H](C)NC(=O)[C@@H](NC(C)=O)C1CCCC1)C(N)=O (Ac-[Gly(cPent)]AA[X1]DE(OAll)-NH2) | 58.4 | – | inactive | –
C=CCOC(=O)CC[C@H](NC(=O)[C@H](CC(=O)O)NC(=O)C(=O)[C@H](C)NC(=O)[C@H](C)NC(=O)[C@H](Cc1ccc(O)cc1)NC(=O)[C@@H](NC(C)=O)C1CCCC1)C(N)=O (Ac-[Gly(cPent)]YA[X1]DE(OAll)-NH2) | 0.025 | 44 | – | 0.15
C=CCOC(=O)CC[C@H](NC(=O)[C@H](CC(=O)O)NC(=O)C(=O)[C@H](C)NC(=O)[C@H](C)NC(=O)[C@@H](NC(=O)[C@@H](NC(C)=O)C(CC)CC)[C@@H](C)O)C(N)=O (Ac-[Nva(3-Et)]TA[X1]DE(OAll)-NH2) | 0.46 | 8 | – | –
C=CCOC(=O)CC[C@H](NC(=O)[C@H](CC(=O)O)NC(=O)C(=O)[C@H](C)NC(=O)CN(C)C(=O)[C@@H](NC(=O)[C@@H](NC(C)=O)C1CCCC1)[C@@H](C)O)C(N)=O (Ac-[Gly(cPent)]T[Sar][X1]DE(OAll)-NH2) | 4.7 | – | – | –
C=CCOC(=O)CC[C@H](NC(=O)[C@H](CC(=O)O)NC(=O)C(=O)[C@H](C)NC(=O)[C@H](C)NC(=O)[C@H](CCNC(=O)c1cnccn1)NC(=O)[C@@H](NC(C)=O)[C@@H](C)CC)C(N)=O (Ac-I[Dab](Pyrazinecarbonyl)A[X1]DE(OAll)-NH2) | 0.39 | 10 | – | –
C=CCOC(=O)CC[C@H](NC(=O)[C@H](CC(=O)O)NC(=O)C(=O)[C@H](C)NC(=O)[C@H](CO)NC(=O)[C@@H](NC(=O)[C@@H](NC(C)=O)C1CCCC1)[C@@H](C)O)C(N)=O (Ac-[Gly(cPent)]TS[X1]DE(OAll)-NH2) | 0.5 | – | inactive | –
C=CCOC(=O)CC[C@H](NC(=O)[C@H](CC(=O)O)NC(=O)C(=O)[C@H](C)NC(=O)C(C)(C)NC(=O)[C@@H](NC(=O)[C@@H](NC(C)=O)C1CCCC1)[C@@H](C)O)C(N)=O (Ac-[Gly(cPent)]T[Aib][X1]DE(OAll)-NH2) | > 100 | – | inactive | –
C=CCOC(=O)CC[C@H](NC(=O)[C@H](CC(=O)O)NC(=O)C(=O)[C@H](C)NC(=O)[C@H](CN)NC(=O)[C@@H](NC(=O)[C@@H](NC(C)=O)[C@@H](C)CC)[C@@H](C)O)C(N)=O (Ac-IT[Dap][X1]DE(OAll)-NH2) | 13.2 | – | – | –
C=CCOC(=O)CC[C@H](NC(=O)[C@H](CC(=O)O)NC(=O)C(=O)[C@H](CNC(C)=O)NC(=O)[C@H](C)NC(=O)[C@@H](NC(=O)[C@@H](NC(C)=O)C1CCCC1)[C@@H](C)O)C(N)=O | 2.39 | – | inactive | –
C=CCOC(=O)CC[C@H](NC(=O)[C@H](CC(=O)O)NC(=O)C(=O)[C@H](C)NC(=O)[C@H](C)NC(=O)[C@@H](NC(=O)[C@H](CC(C)(C)C)NC(C)=O)[C@@H](C)O)C(N)=O (Ac-[tBuAla]TA[X1]DE(OAll)-NH2) | 0.39 | – | inactive | –
C=CCOC(=O)CC[C@H](NC(=O)[C@H](CCC(=O)O)NC(=O)C(=O)[C@H](C)NC(=O)[C@H](C)NC(=O)[C@@H](NC(=O)[C@@H](NC(C)=O)[C@@H](C)CC)[C@@H](C)O)C(N)=O (Ac-ITA[X1]EE(OAll)-NH2) | 2.9 | – | – | –
C=CCOC(=O)CC[C@H](NC(=O)[C@H](CC(=O)O)NC(=O)C(=O)[C@H](C)NC(=O)[C@H](CC(F)(F)F)NC(=O)[C@@H](NC(=O)[C@@H](NC(C)=O)[C@@H](C)CC)[C@@H](C)O)C(N)=O (Ac-IT[Abu(4,4,4-F3)][X1]DE(OAll)-NH2) | 3.6 | – | – | –
C=CCOC(=O)CC[C@H](NC(=O)[C@H](CO)NC(=O)C(=O)[C@H](C)NC(=O)[C@H](C)NC(=O)[C@@H](NC(=O)[C@@H](NC(C)=O)[C@@H](C)CC)[C@@H](C)O)C(N)=O (Ac-ITA[X1]SE(OAll)-NH2) | 41.8 | – | – | –
C=CCOC(=O)CC[C@H](NC(=O)[C@H](CC(=O)O)NC(=O)C(=O)[C@H](C)NC(=O)[C@@H](C)NC(=O)[C@@H](NC(=O)[C@@H](NC(C)=O)C1CCCC1)[C@@H](C)O)C(N)=O | – | – | inactive | –
CC[C@H](C)[C@H](NC(C)=O)C(=O)N[C@H](C(=O)N[C@@H](C)C(=O)N[C@@H](C)C(=O)C(=O)N[C@@H](CC(=O)O)C(N)=O)[C@@H](C)O (Ac-ITA[X1]D-NH2) | 0.17 | 3 | – | –
C=CCOC(=O)CC[C@H](NC(=O)[C@H](CCO)NC(=O)C(=O)[C@H](C)NC(=O)[C@H](C)NC(=O)[C@@H](NC(=O)[C@@H](NC(C)=O)[C@@H](C)CC)[C@@H](C)O)C(N)=O (Ac-ITA[X1][hSer]E(OAll)-NH2) | 38.8 | – | – | –
C=CCOC(=O)CC[C@H](NC(=O)[C@H](CC(=O)O)NC(=O)C(=O)[C@H](C)NC(=O)[C@H](C)NC(=O)[C@H](CC(C)C)N(C)C(=O)[C@@H](NC(C)=O)C1CCCC1)C(N)=O (Ac-[Gly(cPent)][NMeL]A[X1]DE(OAll)-NH2) | 13.2 | – | – | –
C=CCOC(=O)CC[C@H](NC(=O)[C@H](CC(=O)O)NC(=O)C(=O)[C@H](C)NC(=O)CNC(=O)[C@@H](NC(=O)[C@@H](NC(C)=O)[C@@H](C)CC)[C@@H](C)O)C(N)=O (Ac-ITG[X1]DE(OAll)-NH2) | 1.28 | – | – | –
C=CCOC(=O)CC[C@H](NC(=O)[C@H](CC(=O)O)NC(=O)C(=O)[C@H](C)NC(=O)[C@H](C)NC(=O)[C@](C)(CC(C)C)NC(=O)[C@@H](NC(C)=O)C1CCCC1)C(N)=O (Ac-[Gly(cPent)][αMeL]A[X1]DE(OAll)-NH2) | 5.67 | – | inactive | –
